Calls of active or inactive are those of the source. The rule behind the calls is not given here.
Columns and labels:
[1] = target: T1, Large neutral amino acids transporter small subunit 2 (Homo sapiens) (UniProt Q9UHI5); test: Competitive inhibition of [14C]-L-alanine uptake at LAT2 in human MCF7 cells at 50 to 1000 uM measured during 5 mins by liquid scintillation counting; assay type: cell-based
T1 sequence (whole entry): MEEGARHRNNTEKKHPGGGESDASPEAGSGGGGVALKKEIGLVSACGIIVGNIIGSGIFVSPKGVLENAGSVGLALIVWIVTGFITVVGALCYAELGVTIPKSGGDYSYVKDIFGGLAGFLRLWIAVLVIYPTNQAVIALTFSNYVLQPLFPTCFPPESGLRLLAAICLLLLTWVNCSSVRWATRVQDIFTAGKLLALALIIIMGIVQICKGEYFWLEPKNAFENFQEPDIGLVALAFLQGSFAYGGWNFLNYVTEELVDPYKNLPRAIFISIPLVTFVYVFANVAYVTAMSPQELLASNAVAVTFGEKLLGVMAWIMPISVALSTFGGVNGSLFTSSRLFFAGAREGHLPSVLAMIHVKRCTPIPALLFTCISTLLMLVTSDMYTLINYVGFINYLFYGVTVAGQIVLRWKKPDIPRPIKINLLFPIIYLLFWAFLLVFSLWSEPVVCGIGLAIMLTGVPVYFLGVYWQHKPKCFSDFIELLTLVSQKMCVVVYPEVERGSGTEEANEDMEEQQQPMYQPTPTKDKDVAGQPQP
Summary of the method: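 MCF-7 cells were seeded at 1 × 10^5 cells/well and used one day later. Cells were washed and pre-incubated 10 min at 37 °C in HEPES-buffered HBSS (choline chloride, pH 7.4). Uptake of 10.0 µM [14C]-L-alanine ran 5 min at 37 °C with test agent (1–1000 µM) or DMSO blank. Cells were then given three ice-cold washes, lysed in 0.1 M NaOH and counted by liquid scintillation; n=3.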

[2] = Terminal half life in mouse heart at 23 umol/kg, ip administered as bolus by LC-MS analysis; assay type: ADME, organism-based; settings: read-out: beta t1/2
Summary of the method: (§1)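 Male adult mice (25 ± 5 g) given a single i.p. bolus at 23 µmol/kg. The dosing solution was 1.36 mM in 10% (v/v) DMSO, 20% (w/v) hydroxypropyl-β-cyclodextrin and 0.9% NaCl. Animals were decapitated at seven time points from 10 to 480 min. Plasma and tissues were acetonitrile-precipitated with repaglinide internal standard and analysed by LC-MS. Parameters were derived from concentration–time data, mean ± SEM (n=3).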

[3] = AUC (0 to 480 min) in mouse kidney at 23 umol/kg, ip administered as bolus by LC-MS analysis; assay type: ADME, organism-based; design: time < 8 hr, dose 23 umol/kg, route intraperitoneal; settings: in vivo, 8 h; summary of the method: as §1
[4] = Cmax in mouse prostate at 23 umol/kg, ip administered as bolus by LC-MS analysis; assay type: ADME, organism-based, Prostate gland; design: dose 23 umol/kg, route intraperitoneal; settings: in vivo; summary of the method: as §1
[5] = Unbound AUC (0 to 480 mins) in mouse prostate at 23 umol/kg, ip administered as bolus by LC-MS analysis; assay type: ADME, organism-based, Prostate gland; settings: in vivo
Summary of the method: (§2)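 Male mice (25 ± 5 g) dosed i.p. as a bolus at 23 µmol/kg in DMSO/hydroxypropyl-β-cyclodextrin/saline vehicle, sampled at time points 10–480 min; plasma and tissue homogenates (1:3 water) analysed by LC-MS. […] Mean ± SEM.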

[6] = Fraction unbound in mouse prostate at 23 umol/kg, ip administered as bolus by LC-MS analysis; assay type: ADME, organism-based, Prostate gland
Summary of the method: (§3)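 Unbound fraction was measured by equilibrium dialysis at 100 µM in mouse plasma and in brain, liver, kidney, heart and prostate homogenates.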

[7] = Unbound AUC (0 to 480 mins) in mouse liver at 23 umol/kg, ip administered as bolus by LC-MS analysis; assay type: ADME, organism-based; settings: in vivo; summary of the method: as §2
[8] = Fraction unbound in mouse liver at 23 umol/kg, ip administered as bolus by LC-MS analysis; assay type: ADME, organism-based; summary of the method: as §3
[9] = target: T2, Large neutral amino acids transporter small subunit 1 (Homo sapiens, UniProt Q01650); test: Inhibition of LAT1 in human MCF7 cells assessed as potentiation of cisplatin-induced antiproliferative activity by measuring reduction in cell viability at 100 uM measured after 72 hrs by resazurin dye-based fluorimetric analysis
Summary of the method: (§4)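 MCF-7 cells seeded 2 × 10^4/well on collagen-coated plates, treated one day later in growth medium with inhibitor (25 or 100 µM) plus bestatin or cisplatin (100 µM) for up to 3 days. Viability read daily by resazurin fluorescence (ex 560/em 590 nm). Viability is treated relative to untreated control. Mean ± SD, n=3.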

[10] = target: T2, Large neutral amino acids transporter small subunit 1; test: Inhibition of LAT1 in human MCF7 cells assessed as potentiation of bestatin-induced antiproliferative activity by measuring reduction in cell viability at 25 uM measured after 24 hrs by resazurin dye-based fluorimetric analysis; summary of the method: as §4
MCF7 [11] = test: Antiproliferative activity against human MCF7 cells assessed as reduction in cell viability measured after 72 hrs by resazurin dye-based fluorimetric analysis; assay type: functional
Summary of the method: (§5)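 MCF-7 cells were seeded at 2 × 10^4 cells/well on collagen-coated plates and treated one day later. Agents were given alone or combined (25 or 100 µM with 100 µM partner drug) in growth medium for 3 days. Viability was read daily by resazurin fluorescence (ex 560/em 590 nm) and expressed relative to untreated controls.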

[12] = Terminal half life in mouse liver at 23 umol/kg, ip administered as bolus by LC-MS analysis; assay type: ADME, organism-based; settings: read-out: beta t1/2; summary of the method: as §1
MCF7 [13] = test: Antiproliferative activity against human MCF7 cells assessed as reduction in cell viability at 25 measured after 48 hrs by resazurin dye-based fluorimetric analysis; assay type: functional; summary of the method: as §5
[14] = Plasma concentration in mouse at 23 umol/kg, ip measured after 180 mins; assay type: ADME, organism-based
[15] = Metabolic stability in mouse liver microsomes at 37 degreeC in presence of NADPH regenerating system measured after 2 hrs by HPLC analysis; assay type: ADME, Microsome
Summary of the method: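 Incubated at 37 °C for 2 h with mouse liver S9 fraction or with mouse liver microsomes plus NADPH; monitored by UV-HPLC chromatograms.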

[16] = target: T2, Large neutral amino acids transporter small subunit 1; test: Inhibition of LAT1 in human MCF7 cells assessed as potentiation of cisplatin-induced antiproliferative activity by measuring reduction in cell viability at 100 uM measured after 24 hrs by resazurin dye-based fluorimetric analysis; summary of the method: as §4
MCF7 [17] = test: Antiproliferative activity against human MCF7 cells assessed as reduction in cell viability at 25 uM measured after 24 hrs by resazurin dye-based fluorimetric analysis; assay type: functional; summary of the method: as §5
[18] = target: T2, Large neutral amino acids transporter small subunit 1; test: Drug uptake in human MCF7 cells assessed as LAT1 mediated drug transport per mg of protein at 100 uM measured 30 mins after warm wash by HPLC analysis; assay type: ADME, cell-based; settings: mcf7, 0.5 h
Summary of the method: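 MCF-7 monolayers were incubated with 100 µM compound in HBSS at 37 °C for 5 or 30 min. Cells got three washes with ice-cold or warm (37 °C) HBSS; in the warm 30 min arm they were washed after 5 min and again after 30 min. Lysates (0.1 M NaOH) were quantified by HPLC-UV against a spiked lysate standard curve and normalised to protein (Bio-Rad assay).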

Mus musculus = test: Binding affinity to LAT1 in mouse brain assessed as inhibition of [14C]-L-leucine uptake at 23 umol/kg, ip measured 180 mins post perfusion with [14C]-L-leucine; assay type: functional; settings: 3 h
Summary of the method: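 Mice under ketamine/xylazine anaesthesia had the right common carotid artery cannulated. Brains were perfused at 37 °C, 2.5 mL/min, for 30 s with 0.157 µM [14C]-L-leucine, then 2 s with analyte-free buffer at 4 °C. Perfusion took place 10 or 180 min after 23 µmol/kg i.p. dosing.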

T2 sequence (Q01650 whole entry): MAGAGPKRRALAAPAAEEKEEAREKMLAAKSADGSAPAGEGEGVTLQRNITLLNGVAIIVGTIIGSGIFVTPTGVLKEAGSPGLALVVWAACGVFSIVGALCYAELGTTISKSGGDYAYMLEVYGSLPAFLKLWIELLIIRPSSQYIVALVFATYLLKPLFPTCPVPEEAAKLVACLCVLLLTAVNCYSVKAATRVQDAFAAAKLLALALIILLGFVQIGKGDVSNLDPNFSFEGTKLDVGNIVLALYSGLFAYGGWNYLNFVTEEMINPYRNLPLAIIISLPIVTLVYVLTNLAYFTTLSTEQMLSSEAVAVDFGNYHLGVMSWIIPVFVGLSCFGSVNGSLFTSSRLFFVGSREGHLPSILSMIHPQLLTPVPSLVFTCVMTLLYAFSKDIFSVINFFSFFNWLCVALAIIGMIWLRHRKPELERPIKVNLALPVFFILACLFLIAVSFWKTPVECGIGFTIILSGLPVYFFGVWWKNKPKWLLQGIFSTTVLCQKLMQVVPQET

inhibition [1]: inactive | half-life [2]: 19.8 min | AUC [3]: 1426 nmol/g/min | Cmax [4]: 24.1 nmol/g | fAUC [5]: 18.4 nmol/g/min | fraction unbound [6]: 0.0144 | fAUC [7]: 18.9 nmol/g/min | fraction unbound [8]: 0.0098 | IC50 (MCF7 [11]; MCF7, 72 h): 124 µM | half-life [12]: 52.8 min | concentration at 3 h [14]: 0.23 µM | Stability [15]: Stable | Drug uptake [18]: 0.21 nmol/mg
SMILES: CNC(=O)COc1ccc(-c2c(C#N)c(NC(=O)c3cccc(C[C@H](N)C(=O)O)c3)n3c(nc4ccccc43)c2C#N)cc1
Activity [9]: 81.9% | Activity [10]: 24.7% | Activity (MCF7 [11]): Dose-dependent effect | Activity (MCF7 [13]): inactive | Activity [16]: 65% | Activity (MCF7 [17]): 13.9% | inhibition in vivo at 23 µmol/kg (Mus musculus): 14%
